Data: PubChem BioAssay AID822 (SRMLSC, 2007)
Active and inactive are the calls of the source.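 How the source made its calls: active means half-maximal effective dose for blocking growth of human endothelial cells at most 100 µM; inactive means the rest.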

What follows are molecules tested on HUVEC proliferation, viability ATP luminescence (assay: growth suppression of umbilical vein endothelial cells – cell-based, HUVEC, ATP luminescence, dose response (AID 822);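 further: cells exposed to compound for 72 h before the ATP read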).
Procedure, shortened: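 Material – HUVEC · Amount – 1250 HUVEC cells seeded per well · Medium – EBM plus 2% FBS · Dosing – dose series 0.039 to 20 µM, DMSO 0.2% · Times – 72 h exposure, 37 °C · Detection – ATP luminescence · Read-out basis – % viability and fitted EC50 · Format – collagen-coated plates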

`O=C1CC(c2ccco2)Cc2nc(Nc3nc(-c4ccccc4)c4ccccc4n3)ncc21` (stereo not drawn) and `Nc1c(S(=O)(=O)c2ccccc2)c2nc3ccccc3nc2n1/N=C/c1cccc(O)c1` are within 1.5-fold of each other in EC50: 7.44 µM for the first, 6.06 µM for the second.

Going from `CCC(C)(C)NC(=O)C(c1ccc(C)o1)N(Cc1cccs1)C(=O)Cn1nnc2ccccc21` (stereo not drawn) to `CCCn1c(Nc2nc3ccccc3n2C)nc2ccccc21`, the EC50 falls from 11.7 µM to 3.01 µM (3.9-fold).

Compared with `Cc1cccc(Nc2nc(NCc3ccco3)nc(N3CCOCC3)n2)c1`, `CC(Nc1nc(N2CCN(S(C)(=O)=O)CC2)nc2ccccc12)c1ccccc1` (stereo not drawn) is 4.2-fold higher in EC50: 2.15 µM for the first, 9.04 µM for the second.

First: CCCCCCc1cc2cc(-c3nnc(-c4ccccc4)o3)c(=O)oc2cc1O
Second: O=C(Nc1cccc(-c2nnc(-c3ccccc3)o2)c1)c1ccc(Br)o1
The EC50 of the first is 2.8-fold lower: 3.5 µM for the first, 9.92 µM for the second.

`COc1cccc(C(=O)c2sc(NC(C)C)nc2N)c1` and `COc1ccc(O)c(-c2cc(-c3cccc(Br)c3)n[nH]2)c1` are within 1.5-fold of each other in EC50: 16.2 µM for the first, 10.8 µM for the second.

`Cc1nc2c(C(=O)NCCC(C)C)c[nH]n2c(=O)c1Cc1ccccc1F` and `CCC(C)NC(=O)c1c(N)n(/N=C/c2ccccn2)c2nc3ccccc3nc12` (stereo not drawn) are within 1.5-fold of each other in EC50: 7.02 µM for the first, 9.34 µM for the second.

`Cc1ccccc1N1C(=O)CC(Sc2nnc(-c3ccccc3)o2)C1=O` (stereo not drawn) and `CC(C)(C)OC(=O)N[C@@H](Cc1ccccc1)c1nnc(S(=O)(=O)Cc2cccc(F)c2)o1` are within 1.5-fold of each other in EC50: 15.2 µM for the first, 14.3 µM for the second.

`CCOC(=O)c1ccc(NC(=O)CCc2nc(-c3ccc(C)cc3)no2)cc1` and `CCCOC(=O)c1ccc(Oc2cn[nH]c2-c2ccc(OC)cc2O)cc1` are within 1.5-fold of each other in EC50: 16.5 µM for the first, 12.3 µM for the second.

First: COC(=O)COc1ccc(S(=O)(=O)NCCC2=CCCCC2)cc1
Second: COc1ccc(N/N=C2/CCCCC2=O)cc1
The EC50 of the first is 3-fold higher: 10.4 µM for the first, 3.51 µM for the second. The second is the more potent here.

Compared with `COc1ccccc1-c1nnc2n1N=C(c1ccc(O)c(O)c1)CS2`, `C=C(C)COc1ccc(-c2n[nH]c(C)c2-c2ccccc2OC)c(O)c1` is 15-fold higher in EC50: 0.847 µM for the first, 13 µM for the second.

`CCN1CCN(c2ncc(C(=O)Nc3cc(Cl)c(OC)cc3OC)c3ccccc23)CC1` and `OC(COc1ccc(Cl)c2ccccc12)CN1CCN(c2ccccn2)CC1` (stereo not drawn) are within 1.5-fold of each other in EC50: 14.2 µM for the first, 12.3 µM for the second.

`CC1CCc2sc3nc(N4CCN(CCO)CC4)n4ncnc4c3c2C1` (stereo not drawn) and `CCc1ccc(-c2nc(CN3CCC(C(=O)N4CCN(c5ccccn5)CC4)CC3)c(C)o2)cc1` are within 1.5-fold of each other in EC50: 19.6 µM for the first, 14.2 µM for the second.

First: CCOC(=O)c1c(NC(=O)CCl)sc(C(=O)N(CC)CC)c1C
Second: CCOC(=O)c1cc2c(N)c(C(=O)c3cc(C#N)c(SC)nc3C)sc2nc1C
The EC50 of the first is 2.3-fold higher: 12.3 µM for the first, 5.27 µM for the second. The second is the more potent here.

Going from `CC1(C)CC(=O)C2=C(C1)Oc1nc3ccccc3cc1C2C(C#N)C#N` (stereo not drawn) to `CCC1(C)Cc2c(sc3[nH]c(=S)n(Cc4ccccc4)c(=O)c23)CO1` (stereo not drawn), the EC50 falls from 11.4 µM to 3.07 µM (3.7-fold).

Compared with `CCCCCCn1c(C)nc2c(c1=O)c1nc3ccccc3nc1n2/N=C/c1ccco1`, `CCCCCCOC(=O)C(C#N)c1nc2ccccc2nc1N1CCN(CC)CC1` (stereo not drawn) is 1.8-fold lower in EC50: 14.5 µM for the first, 8.05 µM for the second. The second is the more potent here.

Compared with `COc1cc(/C=C(/C(=O)c2cccs2)c2nc3ccccc3[nH]2)cc(OC)c1O`, `COc1ccc(CN=C(C)c2c(C(F)(F)F)[nH]n(-c3nc4ccccc4s3)c2=O)cc1` is 2.9-fold higher in EC50: 1.99 µM for the first, 5.87 µM for the second. The first is the more potent here.

First: Cc1ccccc1NC(=O)CSC(N)=O
Second: COc1ccccc1NC(=O)CC1C(=O)NCCN1C(=O)Nc1ccc(Cl)c(Cl)c1 (stereo not drawn)
The EC50 of the first is 1.8-fold higher: 19 µM for the first, 10.8 µM for the second. The second is the more potent here.

`CCCc1[nH]nc2c1C(c1ccc(Br)s1)C(C#N)=C(N)O2` (stereo not drawn) and `C=CCOC(=O)C1=C(C)NC(SCC(=O)Nc2nccs2)=C(C#N)C1c1cccs1` (stereo not drawn) are within 1.5-fold of each other in EC50: 8.67 µM for the first, 6.19 µM for the second.

Going from `CCC(=O)OCCNc1cc(Sc2nc3ccccc3s2)c2nonc2c1[N+](=O)[O-]` to `Cc1ccc2nc(NC(=O)CSc3ncnc4c3oc3ccccc34)sc2c1`, the EC50 falls from 14.5 µM to 5.79 µM (2.5-fold). The second is the more potent here.

First: COc1ccc2cc3cc(C(=O)Nc4ccc5c(c4)OCCO5)oc3nc2c1
Second: CCOC(=O)c1cnc(-n2nc(C)cc2C)nc1NCc1ccc2c(c1)OCO2
The EC50 of the first is 5-fold higher: 11.7 µM for the first, 2.34 µM for the second. The second is the more potent here.

`CN1CCN(CCCN2c3ccccc3Sc3ccc(C(F)(F)F)cc32)CC1` and `CCCCC[n+]1ccn(C2=C([O-])c3ccccc3C(=O)/C2=N\S(=O)(=O)c2ccccc2)c1` are within 1.5-fold of each other in EC50: 6.57 µM for the first, 6.1 µM for the second.

First: O=C(Cn1c(=O)n(CCCC(=O)NC2CCCC2)c(=O)c2ccccc21)NCCC1=CCCCC1
Second: CCCCN(CC)S(=O)(=O)c1ccc(C(=O)Nc2nnc(-c3ccccc3Cl)o2)cc1
The EC50 of the first is 4.8-fold higher: 18.1 µM for the first, 3.8 µM for the second. The second is the more potent here.

Compared with `COc1ccc(-n2c(SCC(=O)Nc3sc4c(c3C#N)CCCC4)nnc2-c2ccc(O)cc2)cc1`, `CCCOc1ccc(-c2nc(C#N)c(NCCCn3ccnc3)o2)cc1` is 2.6-fold higher in EC50: 4.32 µM for the first, 11.3 µM for the second. The first is the more potent here.

Going from `O=C1CSC(=S)N1Cc1cccnc1` to `Cc1ccc(S(=O)(=O)c2c(C)nn(C(C)(C)C)c2OC(=O)c2ccco2)cc1`, the EC50 falls from 19.2 µM to 12.1 µM (1.6-fold).

For `CCOc1cc(/C=C\c2[nH]c(=O)[nH]c(=O)c2[N+](=O)[O-])ccc1OC(C)CC` (stereo not drawn), the EC50 was 4.12 µM.

In the case of `CCN(CC)CC(=O)Nc1ccc(-c2nc3cc(NC(=O)CN(CC)CC)ccc3o2)cc1`, the EC50 is reported as > 10 µM (inactive).
`CC(=O)n1cc(-c2ccncc2)c2ccccc21` was tested, and the EC50 was > 10 µM (inactive).
With `O/N=C1\CC/C(=N\O)c2nn(-c3ccccc3Cl)nc21` the EC50 was > 10 µM (inactive).
In the case of `Brc1ccc(-c2csc(NNC3=NCCCCC3)n2)cc1`, the EC50 is reported as > 10 µM (inactive).
